Experimental findings from ChEMBL document CHEMBL1125155, “Preparation and anticonvulsant activity of a series of functionalized alpha-aromatic and alpha-heteroaromatic amino acids” (J Med Chem, 1990) are described below.

For data set [1], the system named is Mus musculus. Put plainly: Concentration required to inhibit seizures was determined in MES test after (ip) administration in mice. The data set is classed as functional. The essentials:
(§1)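 Male CF-1 mice; compounds dissolved in 30% polyethylene glycol 400, given ip. Screening at 30, 100, 300 mg/kg, four mice per dose, tested at 0.5, 1 and 4 h for protection against maximal electroshock seizures.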

The nature of data set [2]: Neurological toxicity was determined using horizontal screen test in mice after intraperitoneal administration. The data set is classed as organism-based. The conditions noted are these: mouse, in vivo, ip. The essentials:
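Male CF-1 mice, ip dosing in 30% PEG 400. Previously trained mice placed on a 13 × 13 cm no. 4 mesh wire screen on a vertical rod. Rod rotated 180°; failure to return to top within 1 min counted as impairment.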

Data set [3] in a line: Neurological toxicity was determined using horizontal screen test in mice after intraperitoneal administration; Range is >100 to <300. The class given is organism-based. The conditions noted are these: mouse, in vivo, ip.
Data set [4] deals with Mus musculus. Put plainly: Concentration required to inhibit seizures was determined in MES test after (ip) administration in mice; Range is >100 to <300. The data set is classed as functional.
A short description of data set [5]: Protective index (TD50/ED50) was determined. The data set is classed as functional. The essentials: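 Ratio of horizontal-screen TD50 to MES ED50, both ip in male CF-1 mice given in 30% PEG 400. Both values taken at time of peak anticonvulsant activity, each from a dose-response curve (10–12 or 12 mice per dose).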
For data set [6], the system named is Mus musculus. Put plainly: Concentration required to inhibit seizures was determined in MES test after (ip) administration in mice; Range is >25 to <100. The class given is functional. The essentials: as §1

Broadly, the ED50 is the dose that gives a 50% effect, or the effect in half of the subjects. High values mean a need for a large dose, low ones an effect at a small dose. Turning to `CCC1(c2ccccc2)C(=O)NC(=O)NC1=O` [PHENOBARBITAL], the ED50 in the data set with Mus musculus [1] was found to be 21.8 mg/kg.

What is called TD50 is the dose at which the toxic effect under study appears in half of the subjects. A low value points to harm at a small dose. For the compound `CC(=O)NC(C(=O)NCc1ccccc1)c1ccco1` (configuration not stated), in data set [2], the TD50 was roughly 40 mg/kg. In the data set on Mus musculus [1], this compound returned an ED50 of 10.3 mg/kg.

In turn, `CC(=O)NC(C(=O)NCc1cccc(F)c1)c1ccco1` (configuration not stated) came in with a TD50 in data set [2] of 136 mg/kg. In data set [2], `CC(=O)NC(C(=O)NCc1ccccc1)c1ccccc1` (configuration not stated) came in with a TD50 greater than 40 mg/kg. In the data set with Mus musculus [1], this compound gave an ED50 of 32.1 mg/kg. Regarding `CC(=O)NC(C(=O)NCc1ccccc1)c1ccc(C)o1` (configuration not stated), in data set [2], the TD50 worked out at 75.4 mg/kg. Turning to `CC(=O)NC(C(=O)NCc1ccccc1)c1ccc(O)cc1` (configuration not stated), the ED50 with Mus musculus [1] was greater than 300 mg/kg.

With `CC(=O)N[C@H](C)C(=O)NCc1ccccc1`, in data set [2], the TD50 came to 214 mg/kg. Also, in the data set on Mus musculus [1], the ED50 worked out at 54.8 mg/kg.

In turn, `CC(=O)N[C@H](C(=O)NCc1ccccc1)c1ccco1` returned a TD50 in data set [2] greater than 200 mg/kg. In the data set on Mus musculus [1], this compound displayed an ED50 greater than 25 mg/kg. The compound `CC(=O)NC(C(=O)NCc1ccccc1)c1cc2ccccc2o1` (configuration not stated) yielded a TD50 in data set [3] greater than 100 mg/kg. In the data set with Mus musculus [4], the ED50 is greater than 100 mg/kg. For the compound `CC(=O)NC(C(=O)NCc1ccccc1)c1cccn1C` (configuration not stated), the 50% effective dose (ED50) in the data set with Mus musculus [1] was roughly 300 mg/kg. For `CC(=O)NC(C(=O)NCc1ccccc1)c1ccsc1` (configuration not stated), the TD50 in data set [2] was greater than 100 mg/kg. `CC(=O)NC(C(=O)NCc1ccccc1)c1cc(C)ccc1O` (configuration not stated) gave an ED50 in the data set on Mus musculus [1] greater than 300 mg/kg. Regarding `CC(=O)NC(C(=O)NCc1ccccc1)c1cc2ccccc2s1` (configuration not stated), the TD50 in data set [3] is greater than 100 mg/kg. The compound further displayed an ED50 in the data set with Mus musculus [4] greater than 100 mg/kg. `CC(=O)NC(C(=O)NCc1ccccc1)c1c[nH]c2ccccc12` (configuration not stated) registered a TD50 in data set [2] of less than 300 mg/kg. Besides, the ED50 in the data set with Mus musculus [1] was greater than 300 mg/kg. Take `CC(=O)NC(C(=O)NCc1ccc(F)cc1)c1ccco1` (configuration not stated): the TD50 in data set [2] was 144 mg/kg. With `CC(=O)NC(C(=O)NCc1ccccc1)c1ccc[nH]1` (configuration not stated), the TD50 in data set [2] is greater than 30 mg/kg.

In the case of `COc1ccc(C(NC(C)=O)C(=O)NCc2ccccc2)cc1` (configuration not stated), the ED50 with Mus musculus [1] is greater than 300 mg/kg. `CC(=O)N[C@@H](C)C(=O)NCc1ccccc1`: the TD50 in data set [2] was 841 mg/kg. This compound registered an ED50 in the data set on Mus musculus [1] of 548 mg/kg.

Turning to `CC(=O)N[C@@H](C(=O)NCc1ccccc1)c1ccccc1`, the TD50 in data set [2] is greater than 80 mg/kg. The compound further had an ED50 in the data set with Mus musculus [1] of 26.4 mg/kg. As for `CC(=O)N[C@@H](C(=O)NCc1ccccc1)c1ccco1`, the TD50 in data set [2] came to 23.8 mg/kg. Further, in data set [5], the Ratio was 7.2. This compound also yielded an ED50 in the data set with Mus musculus [1] of 3.3 mg/kg. The compound `CC(=O)N[C@H](C(=O)NCc1ccccc1)c1ccccc1` yielded a TD50 in data set [2] greater than 100 mg/kg. The compound further yielded an ED50 with Mus musculus [1] greater than 300 mg/kg.

The compound `CC(=O)NC(C(=O)NCc1ccccc1)c1cccs1` (configuration not stated) showed a TD50 in data set [2] greater than 30 mg/kg. As for `CC(=O)NC(C(=O)NCc1c(F)cccc1F)c1ccco1` (configuration not stated), in the data set on Mus musculus [6], the ED50 was greater than 25 mg/kg.

On to `CC(=O)NC(C(=O)NCc1ccccc1)c1ccc2ccccc2c1` (configuration not stated), for which the TD50 in data set [2] was greater than 300 mg/kg. Besides, in the data set on Mus musculus [1], the ED50 was greater than 300 mg/kg.
